Laboratory results: ChEMBL document CHEMBL2412972, “Design, synthesis and biological evaluation of novel triaryl (Z)-olefins as tamoxifen analogues” (Bioorg Med Chem Lett, 2013)
The source made the active and inactive calls. The rule behind the calls is not given here.

Columns and labels:
MDA-MB-231 [1] = assay: Antiproliferative activity against human MDA-MB-231 cells after 72 hrs by MTT assay; assay type: functional, cell-based; conditions: MDA-MB-231, 72 h
Outline: (§1)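 Cells were seeded in 96-well plates for 24 h, then exposed to a range of concentrations for 72 h in DMEM/F-12 with 5% FBS. DMSO vehicle controls were matched. MTT was added at 0.5 mg/ml for 2 h at 37 °C, solubilized in DMSO, and read at 570 nm. IC50 is the concentration giving 50% cell death relative to DMSO control. Mean ± SD, n = 6.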

MCF7 [2] = assay: Antiproliferative activity against human MCF7 cells after 72 hrs by MTT assay; assay type: functional, cell-based; conditions: MCF7, 72 h; outline: as §1
MDA-MB-231 [3] = assay: Ratio of tamoxifen IC50 to compound IC50 for human MDA-MB-231 cells after 72 hrs by MTT assay; assay type: functional
MCF7 [4] = assay: Antiproliferative activity against human MCF7 cells at 5 uM after 72 hrs by MTT assay in presence of estradiol; assay type: functional, cell-based
Outline: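 MCF-7 cells (ATCC) were maintained in DMEM/F-12 with 10% FBS at 37 °C and 5% CO2. They were seeded for 24 h, then treated with 5 µM test agent for 72 h in 5% FBS medium, with and without estradiol. Read-out was MTT absorbance at 570 nm, expressed as percent of control wells. Two experiments, each with six replicates; mean ± SD.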

MCF7 [5] = assay: Induction of apoptosis in human MCF7 cells assessed as caspase 3/7 activation after 72 hrs by luminescence assay; assay type: functional, cell-based
Outline: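 MCF-7 cells were plated at 1×10^4 per well, incubated for 24 h, then treated for 72 h. Caspase-3/7 activity was measured with a Caspase-Glo luminogenic DEVD substrate, and luminescence was reported as relative light units. Compared with DMSO vehicle; mean ± SD, n = 6.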

MCF7 [6] = assay: Ratio of tamoxifen IC50 to compound IC50 for human MCF7 cells after 72 hrs by MTT assay; assay type: functional

| SMILES | IC50 (MDA-MB-231 [1]) [µM] | IC50 (MCF7 [2]) [µM] | Ratio IC50 (MDA-MB-231 [3]) | Activity (MCF7 [4]) | Activity (MCF7 [5]) | Ratio IC50 (MCF7 [6]) |
| --- | --- | --- | --- | --- | --- | --- |
| C/C(=C(\c1ccccc1)c1ccc(OCCN2CCCCC2)cc1)c1ccc(F)cc1 | 43 | 16.6 |  |  |  |  |
| C/C(=C(\c1ccccc1)c1ccc(OCCN2CCNCC2)cc1)c1ccc(F)cc1 | 13 | 5.58 | 2 | Active | Active | 2 |
| C/C(=C(\c1ccccc1)c1ccc(OCCN2CCN(C)CC2)cc1)c1ccc(F)cc1 | > 100 | 86.3 |  |  |  |  |
| C/C(=C(\c1ccccc1)c1ccc(OCCN2CCN(C)CC2)cc1)c1ccccc1 | 10.5 | 6.75 | 2 | Active | Active | 2 |
| CC/C(=C(\c1ccccc1)c1ccc(OCCN(C)C)cc1)c1ccccc1 [TAMOXIFEN] | 64.8 | 28 |  |  |  |  |

Further lines, with some results ahead:

| IC50 (MDA-MB-231 [1]) [µM] | IC50 (MCF7 [2]) [µM] | SMILES | Ratio IC50 (MDA-MB-231 [3]) | Activity (MCF7 [4]) | Activity (MCF7 [5]) | Ratio IC50 (MCF7 [6]) |
| --- | --- | --- | --- | --- | --- | --- |
| 73.5 | 55.5 | C/C(=C(\c1ccccc1)c1ccc(OCCN2CCCCC2)cc1)c1ccccc1 |  |  |  |  |
| > 100 | > 100 | C/C(=C(\c1ccccc1)c1ccc(OCCN2CCNCC2)cc1)c1ccccc1 |  |  |  |  |
